Data reported in ChEMBL document CHEMBL4627404, “Design, Synthesis, and Activity Study of Water-Soluble, Rapid-Release Propofol Prodrugs” (J Med Chem, 2020).
Active and inactive are the calls of the source. No cut-off for these calls is given here.

Key:
[1] = Toxicity in iv dosed drug naive Kunming mouse assessed as mouse survival dosed at 2 times anesthetic ED50; type: organism-based; conditions: in vivo
In short: (§1)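 Ten drug-naïve male KM mice (20-30 g) per drug received 2×ED50 by tail-vein injection. Onset is timed from end of injection to appearance of LORR. Duration is timed from LORR appearance to its recovery. Survival is recorded over the 10 mice.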

Mus musculus [2] = assay: Anesthetic activity in iv dosed drug naive Kunming mouse assessed as loss of righting reflex; type: functional
In short: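 Male KM mice (20-30 g), at least 20 drug-naïve animals per drug, given a tail-vein bolus over ~10 s. Anaesthesia scored as loss of righting reflex. ED50 found by the up-and-down method and analysed by Dixon–Mood to give the median effective dose with 95% CI.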

[3] = Toxicity in iv dosed drug naive Kunming mouse; type: organism-based; conditions: in vivo
In short: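 Male KM mice (20-30 g), at least 20 drug-naïve animals per drug, given a tail-vein bolus over ~10 s. LD50 found by the up-and-down method.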

Mus musculus [4] = assay: Anesthetic activity in iv dosed drug naive Kunming mouse assessed as time from end of injection to appearance of loss of righting reflex dosed at 2 times anesthetic ED50; type: functional; in short: as §1
[5] = Drug metabolism in iv dosed drug naive Kunming mouse assessed dose of propofol released from prodrugs dosed at 2 times anesthetic ED50; type: ADME, organism-based; conditions: in vivo
In short: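 Propofol delivered at 2×ED50 is calculated as (MW propofol/MW prodrug)×(2×ED50) mg/kg from the tail-vein ED50 in KM mice.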

[6] = Therapeutic index, ratio of LD50 for toxicity in iv dosed drug naive Kunming mouse to ED50 for anesthetic activity in iv dosed drug naive Kunming mouse assessed as loss of righting reflex; type: organism-based; conditions: in vivo, read-out: Ratio LD50/ED50
In short: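 TI = LD50/ED50. Both values come from tail-vein bolus (~10 s) dosing of male KM mice (20-30 g, at least 20 drug-naïve per drug) by the up-and-down method. The ED50 end point is loss of righting reflex.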

[7] = Stability in Kunming mouse plasma assessed as drug decomposition at 100 ug/ml incubated for 2 hrs by HPLC analysis; type: ADME, cell-free
[8] = Stability in water at 10 mg/ml incubated for 4 hrs by HPLC analysis; type: physicochemical; conditions: buffer
In short: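 Aqueous solutions (10 mg/ml) held at 30 °C for 4 h before the plasma hydrolysis studies, n=3.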

[9] = Solubility in water; type: physicochemical
[10] = Solubility in water measured per 100 ml; type: physicochemical; conditions: buffer
[11] = Drug metabolism in Kunming mouse plasma assessed as propofol release at 100 ug/ml incubated up to 120 mins by HPLC analysis relative to control; type: ADME, cell-free; conditions: 2 h
[12] = Stability in Kunming mouse plasma assessed as drug decomposition at 100 ug/ml incubated up to 120 mins by HPLC analysis; type: ADME, cell-free; conditions: 2 h
In short: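 Mouse blood was heparinised at sampling and centrifuged at 3500×g for 5 min at 4 °C to obtain plasma. A 10 mg/ml aqueous stock was diluted 1:100 into plasma, giving a final 100 μg/ml, and shaken at 37 °C for 2 h. The read-out was the percentage of propofol released, given as mean ± SD. Water stability (30 °C, 4 h, n=3) was checked beforehand.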

CC(C)c1cccc(C(C)C)c1OC(=O)COC(=O)CN(C)C.Cl
survival [1]: 40% | ED50 (Mus musculus [2]): 40.2 mg/kg | LD50 [3]: 93.8 mg/kg | Time (Mus musculus [4]): 4.6 s | Drug metabolism [5]: 40.1 mg/kg | selectivity ratio [6]: 2.3

CC(C)c1cccc(C(C)C)c1OC(=O)COC(C(=O)[O-])C(=O)[O-].[Na+].[Na+]
ED50 (Mus musculus [2]): inactive | Stability [7]: Stable

CC(C)c1cccc(C(C)C)c1OC(=O)OCCC(=O)[O-].[Na+]
ED50 (Mus musculus [2]): inactive | Stability [8]: Stable

CC(C)c1cccc(C(C)C)c1OC(=O)COCC(=O)[O-].[Na+]
survival [1]: 100% | ED50 (Mus musculus [2]): 65.7 mg/kg | Time (Mus musculus [4]): 82.3 s | solubility [9]: < 20 mg/mL | Drug metabolism [5]: 74 mg/kg

CNCC(=O)OCC(=O)Oc1c(C(C)C)cccc1C(C)C.Cl
survival [1]: 60% | ED50 (Mus musculus [2]): 29.6 mg/kg | LD50 [3]: 60.8 mg/kg | Time (Mus musculus [4]): 8 s | Drug metabolism [5]: 30.7 mg/kg | selectivity ratio [6]: 2

CC(C)c1cccc(C(C)C)c1OC(=O)CNCC(=O)O.Cl
solubility [9]: < 10 mg/mL

CC(C)c1cccc(C(C)C)c1OC(=O)COC(=O)CN1CCCC1.Cl
survival [1]: 100% | ED50 (Mus musculus [2]): 25.2 mg/kg | LD50 [3]: 92.1 mg/kg | Time (Mus musculus [4]): 4 s | Drug metabolism [5]: 23.4 mg/kg | selectivity ratio [6]: 3.6 | solubility [10]: 83.96 g

CC(C)c1cccc(C(C)C)c1OC(=O)CN1CCOCC1
survival [1]: 30% | ED50 (Mus musculus [2]): 36.6 mg/kg | LD50 [3]: 75 mg/kg | Time (Mus musculus [4]): 12 s | Drug metabolism [5]: 42.7 mg/kg | selectivity ratio [6]: 2.1

CC(C)c1cccc(C(C)C)c1OCOP(=O)([O-])[O-].[Na+].[Na+] [FOSPROPOFOL DISODIUM]
survival [1]: 100% | ED50 (Mus musculus [2]): 105 mg/kg | LD50 [3]: 288 mg/kg | Time (Mus musculus [4]): 46.4 s | Drug metabolism [5]: 112.7 mg/kg | selectivity ratio [6]: 2.8

CC(C)c1cccc(C(C)C)c1OC(=O)COC(=O)C1COCCN1.Cl (stereo not given)
survival [1]: 60% | ED50 (Mus musculus [2]): 30.4 mg/kg | LD50 [3]: 69.6 mg/kg | Time (Mus musculus [4]): 6.7 s | Drug metabolism [5]: 28.1 mg/kg | selectivity ratio [6]: 2.3

CC(C)c1cccc(C(C)C)c1OC(=O)COC(=O)C1CCCCN1.Cl (stereo not given)
survival [1]: 20% | ED50 (Mus musculus [2]): 20.8 mg/kg | LD50 [3]: 54.4 mg/kg | Time (Mus musculus [4]): 10.6 s | Drug metabolism [5]: 19.3 mg/kg | selectivity ratio [6]: 2.6

CC(C)c1cccc(C(C)C)c1OC(=O)COC(=O)CC(=O)[O-].[Na+]
survival [1]: 100% | ED50 (Mus musculus [2]): 75.9 mg/kg | LD50 [3]: 244 mg/kg | Time (Mus musculus [4]): 72.2 s | Drug metabolism [5]: 76 mg/kg | selectivity ratio [6]: 3.2

CC(C)c1cccc(C(C)C)c1OC(=O)COC(=O)CCC(=O)[O-].[Na+]
survival [1]: 80% | ED50 (Mus musculus [2]): 73.1 mg/kg | LD50 [3]: 205 mg/kg | Time (Mus musculus [4]): 25.5 s | Drug metabolism [11]: Metabolite_Detected | Drug metabolism [5]: 75.7 mg/kg | selectivity ratio [6]: 2.8

CC(C)c1cccc(C(C)C)c1OC(=O)OCC(=O)[O-].[Na+]
ED50 (Mus musculus [2]): inactive | Stability [8]: Stable

CC(C)c1cccc(C(C)C)c1OC(=O)COC(=O)CN1CCOCC1.Cl
survival [1]: 100% | ED50 (Mus musculus [2]): 28.1 mg/kg | LD50 [3]: 132 mg/kg | Time (Mus musculus [4]): 3.1 s | Drug metabolism [11]: Metabolite_Detected | Drug metabolism [5]: 25.1 mg/kg | selectivity ratio [6]: 4.7 | solubility [10]: 76.33 g

CC(C)c1cccc(C(C)C)c1OC(=O)COC(=O)CN1CCCCC1.Cl
survival [1]: 100% | ED50 (Mus musculus [2]): 22.3 mg/kg | LD50 [3]: 91.4 mg/kg | Time (Mus musculus [4]): 3 s | Drug metabolism [5]: 22 mg/kg | selectivity ratio [6]: 4.1 | solubility [10]: 85.86 g

CC(C)c1cccc(C(C)C)c1OC(=O)COC(=O)CN.Cl
survival [1]: 10% | ED50 (Mus musculus [2]): 34.3 mg/kg | LD50 [3]: 89.2 mg/kg | Time (Mus musculus [4]): 9.1 s | Drug metabolism [5]: 37.1 mg/kg | selectivity ratio [6]: 2.6

CC(C)c1cccc(C(C)C)c1OC(=O)OC(CC(=O)[O-])C(=O)[O-].[Na+].[Na+] (stereo not given)
Stability [12]: Stable | ED50 (Mus musculus [2]): inactive | Stability [8]: Stable

CC(C)c1cccc(C(C)C)c1OC(=O)COC(=O)CN1CCN(C)CC1.Cl
survival [1]: 70% | ED50 (Mus musculus [2]): 40.3 mg/kg | LD50 [3]: 91.6 mg/kg | Time (Mus musculus [4]): 2.4 s | Drug metabolism [5]: 34.8 mg/kg | selectivity ratio [6]: 2.3

CC(C)c1cccc(C(C)C)c1OC(=O)COC(=O)[C@H](C)N.Cl
survival [1]: 50% | ED50 (Mus musculus [2]): 20.5 mg/kg | LD50 [3]: 51.9 mg/kg | Time (Mus musculus [4]): 18.2 s | Drug metabolism [5]: 21.2 mg/kg | selectivity ratio [6]: 2.5

CC(C)c1cccc(C(C)C)c1O [PROPOFOL]
survival [1]: 100% | LD50 [3]: 52.2 mg/kg | Time (Mus musculus [4]): 1 s | Drug metabolism [5]: 23.4 mg/kg | selectivity ratio [6]: 4.5 | solubility [10]: 1.53 ×10⁻² g

CC(C)c1cccc(C(C)C)c1OC(=O)OC(C(=O)[O-])C(=O)[O-].[Na+].[Na+]
Stability [12]: Stable | ED50 (Mus musculus [2]): inactive | Stability [8]: Stable

CC(C)c1cccc(C(C)C)c1OC(=O)CSCC(=O)[O-].[Na+]
survival [1]: 0% | ED50 (Mus musculus [2]): 190 mg/kg | LD50 [3]: 222 mg/kg | Time (Mus musculus [4]): 20.2 s | Drug metabolism [5]: 203.6 mg/kg | Stability [7]: Stable | selectivity ratio [6]: 1.2
